Ba/F3 V617F tox = reduced viability of JAK2V617F-dependent Ba/F3 cells, primary screen, JAK2V617F inhibitor project, cell-based, Ba/F3 EpoR-JAK2V617F, luminescence | actives 1.1% (n = 220,000) | inhibition, % at 5.6 µM | ATP luminescence;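 active = inhibition above the campaign mean plus 3 SD over all tested compounds, cut at about 24% in these data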;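 note: cytokine-independent growth of Ba/F3 cells driven by EpoR plus mutant JAK2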
APP transl inh = inhibitors of APP translation via 5'UTR reporter, primary screen, APP 5'UTR luciferase, SH-SY5Y cells | inhibition, % at 2 µM | AID 1285, 2008 | SH-SY5Y APP 5'UTR-luciferase reporter, luminescence | actives 0.82% (n = 190,000);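 active = inhibition above a set limit, derived from the sample mean plus 3 SD, cut at about 45% in these data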
MT stabilize HCS = microtubule stabilizers in HeLa cells, primary screen, imaging, high-content imaging; HeLa tubulin immunostaining HCS, 24 h; share of cells brighter than vehicle mean+2SD; actives 0.83% (n = 200,000); % tubulin-high responders, % at 10 µM; AID 2205, 2009;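 active = plate Z-score above 3 for both tubulin-high and condensed-nucleus cell shares, with cell loss under 80%, at 10 µM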;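 note: anti alpha tubulin signal scored within the nucleus-defined area of each cell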
b-catenin transl = modulators of beta-catenin nuclear translocation, primary screen, imaging, HeLa cells, immunofluorescence, high-content; nuclear translocation activity, % at 5 µM; actives 0.3% (n = 190,000); AID 1665, 2009;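 active = nuclear translocation activity above 50% at 5 µM, with a well cell count of 50 or more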;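 note: per-cell ratio of nuclear to cytoplasmic median beta-catenin stain intensity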
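Assay system: human HeLa cells, native beta-catenin; doses: 5 µM primary, 0.02–20 µM confirmation; incubation: compound treatment 24 h, 37°C, 5% CO2; technique: fluorescence imaging of beta-catenin antibody stain plus DAPI; measure: % activation, nuclear-to-cytoplasmic median beta-catenin signal ratio per cell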
IEC-6 cytotox = cytotoxicity in IEC-6 intestinal epithelial cells, primary screen, cytotoxicity control for KLF5 inhibitor project, cell-based, luminescence | IEC-6 cytotoxicity, luminescence viability | actives 0.78% (n = 290,000) | inhibition, % at 5 µM; in the data active = inhibition above about 22%
BaF3 tox = parental Ba/F3 cell viability inhibition, counter-screen for JAK2V617F inhibitor project, murine pro-B, CellTiter-Glo luminescence; CellTiter-Glo ATP luminescence; inhibition, % at 5.6 µM; actives 1.1% (n = 220,000);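 active = inhibition above a per-campaign cutoff, the mean inhibition of all tested compounds plus 3 SD, cut at about 27% in these data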
BaF3 tox 2 = parental Ba/F3 cell viability inhibition, counter-screen for JAK2V617F inhibitor project, murine pro-B, CellTiter-Glo luminescence | shares compounds with Ba/F3 V617F tox | actives 31% (n = 580) | cells kept alive by added IL-3 | AID 1520, 2009 | inhibition, % at 5.6 µM;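 active = cell growth inhibition above the hit limit set in the earlier mutant JAK2 cell screen, cut at about 27% in these data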
JAK2V617F conf = viability loss in Ba/F3 EpoR-JAK2V617F cells, confirmation, JAK2V617F inhibitor project, cell-based, luminescence, triplicate; shares compounds with Ba/F3 V617F tox; CellTiter-Glo luminescence; inhibition, % at 5.6 µM; actives 66% (n = 580); AID 1521, 2009;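 active = mean inhibition above the hit cutoff derived in the earlier primary screen, cut at about 25% in these data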;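 note: higher means lower luminescence from reduced cell ATP and viability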
Hits are given with their value. Hits are enriched below; roughly 2.2% of the tested compounds scored in any of these assays.

For COc1ccc(C2N=C(N)N=C(N)N2c2ccc(C)cc2)cc1 (stereo not given) the results were Ba/F3 V617F tox inactive, APP transl inh inactive, MT stabilize HCS inactive, IEC-6 cytotox inactive and BaF3 tox inactive.
Cc1nc2cc(OCc3cc(C(=O)NC(C)c4cnn(C)c4)no3)ccc2s1 (stereo not given) was read as IEC-6 cytotox inactive.
`O=C1C(Nc2ccccc2)=C/C(=N/S(=O)(=O)c2cccs2)c2ccccc21` gave Ba/F3 V617F tox 46, APP transl inh inactive, MT stabilize HCS inactive, b-catenin transl inactive, IEC-6 cytotox inactive, BaF3 tox inactive, BaF3 tox 2 93 and JAK2V617F conf 96.
COc1cc2c(cc1OC)CN(c1ncccc1[N+](=O)[O-])CC2 was read as IEC-6 cytotox inactive.
For Cc1ccc(N(CC(=O)Nc2cc(Cl)ccc2Oc2ccccc2)S(C)(=O)=O)cc1C the results were Ba/F3 V617F tox 26, APP transl inh inactive, MT stabilize HCS inactive, IEC-6 cytotox inactive, BaF3 tox inactive, BaF3 tox 2 inactive and JAK2V617F conf inactive.
`CC(=O)c1ccc2cccc3c2c1N=CN3C` gave Ba/F3 V617F tox 50, APP transl inh inactive, MT stabilize HCS inactive, b-catenin transl inactive, IEC-6 cytotox inactive, BaF3 tox inactive, BaF3 tox 2 inactive and JAK2V617F conf inactive.
Screening CCCn1c(CN(C)Cc2ccccc2)nc2c1c(=O)n(C)c(=O)n2C returned Ba/F3 V617F tox 35, APP transl inh inactive, MT stabilize HCS inactive, b-catenin transl inactive, IEC-6 cytotox inactive, BaF3 tox inactive, BaF3 tox 2 inactive and JAK2V617F conf 58.
For O=S(=O)(c1cnc(Cl)c(Br)c1)N1CCc2ccccc21 the results were Ba/F3 V617F tox 28, b-catenin transl inactive, IEC-6 cytotox inactive, BaF3 tox inactive, BaF3 tox 2 inactive and JAK2V617F conf 58.
Screening O=C(Nc1sc2c(c1C(=O)O)CCCC2)c1cccc(Cl)c1 returned IEC-6 cytotox inactive.
For CCn1c(=O)n(CC)c2cc(N3CCCC3)c(NC(=O)c3cc(Br)ccc3OC)cc21 the results were IEC-6 cytotox inactive.
O=S(=O)(c1cnc(Cl)c(Cl)c1)N1CCc2ccccc21 was read as Ba/F3 V617F tox 25, b-catenin transl inactive, IEC-6 cytotox inactive, BaF3 tox inactive, BaF3 tox 2 inactive and JAK2V617F conf 59.
For O=C(CSc1ccc2ccccc2c1)NCCc1ccc(O)c(O)c1 the results were Ba/F3 V617F tox 52, APP transl inh inactive, MT stabilize HCS inactive, b-catenin transl inactive, IEC-6 cytotox inactive, BaF3 tox inactive, BaF3 tox 2 51 and JAK2V617F conf 93.
For O=C(/C=C/c1ccco1)N1CCc2ccccc21 the results were Ba/F3 V617F tox inactive, APP transl inh inactive, MT stabilize HCS inactive, b-catenin transl inactive, IEC-6 cytotox inactive and BaF3 tox inactive.
`Cc1cc(Cl)n2c(nc3cc(F)c(F)cc32)c1C#N` gave Ba/F3 V617F tox 48, APP transl inh 88, MT stabilize HCS inactive, b-catenin transl inactive, IEC-6 cytotox inactive, BaF3 tox inactive, BaF3 tox 2 33 and JAK2V617F conf 93.
Screening c1ccc(-c2nc(-c3ccccn3)no2)cc1 returned Ba/F3 V617F tox 25, APP transl inh inactive, MT stabilize HCS inactive, b-catenin transl inactive, IEC-6 cytotox inactive, BaF3 tox inactive, BaF3 tox 2 29 and JAK2V617F conf inactive.
Screening NC(=O)c1ccc(NC(=O)C2CCCC2)cc1 returned IEC-6 cytotox inactive.
